Test results as given in the EternaBench riboswitch data.

Test system: MS2 coat protein
Assay: apparent Kd, MS2 coat protein; higher = weaker binding; RNA-MaP array; FMN 200 µM where present
Procedure, shortened: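 The apparent Kd is the median of filtered binding-curve fits, one per cluster, to green signal normalised to red-channel RNA signal and control-cluster median Fmax. The clusters were on Illumina sequencing chips, and stalled E. coli RNA polymerase had transcribed the designs on them. Titration used SNAP-549-labelled MS2 coat protein from 0.7 or 1.5 nM, doubling to 3 µM, without and then with constant ligand, in 100 mM Tris-HCl pH 7.5, 80 mM KCl, 4 mM MgCl2, BSA, DTT, yeast tRNA and Tween-20.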

[1] = designed as: OFF switch for flavin mononucleotide, no ligand
[2] = ligand present: flavin mononucleotide, designed as: OFF switch for flavin mononucleotide
[3] = designed as: ON switch for flavin mononucleotide, no ligand
[4] = ligand present: flavin mononucleotide, designed as: ON switch for flavin mononucleotide

| Sequence | apparent Kd [1] [nM] | apparent Kd [2] [nM] | apparent Kd [3] [nM] | apparent Kd [4] [nM] |
| --- | --- | --- | --- | --- |
| GGUGCGUUUGUGAGGAUAUGCUGGUCCUUGGAUCAGCAGAAGGCACAUGAGGAUCACCCAUGUGGUGUCGUCCC | 348 | 44.7 | – | – |
| GGUGCGUUUGUGAGGAUAUGCUGGUCCUUGGUUCGGCAGAAGGCACAUGAGGAUCACCCAUGUGGUGUCGUACC | 16.7 | 48.8 | – | – |
| GGUGCUGUGUAGAAGGCAGAUCUGAUUCAGAUCUGAGGAUAUACAUGAGGAUCACCCAUGUUAAGCACCAGCACGAGAGUGCAA | 5.8 | 8.54 | – | – |
| GGUGGACAUGAGGAUCACCCAUGUGAGGAUAUCGGCUGGCUAGUGGCGGAUGGCUUCUCGAGAAGGCGCAUAGU | 76.9 | 66 | – | – |
| GGUGGCCGAGGAUAUACGGACGUGUCGCCGGGUGUCGUGGGACAUGAGGAUCACCCAUGUAGAAGGUGGUUGUC | 187 | 147 | – | – |
| GGUGGCGUGAUAACGCUAGAUAUAACAUGAGGAUCACCCAUGUAGGAUAUCCCGCCGAGAGGGCGGGAGAAGGACAAUCAAUGG | 45.2 | 47.2 | – | – |
| GGUGGCGUGAUAACGCUAGAUAUAACAUGAGGAUCACCCAUGUAGGAUAUCCUGCCGAGAGGGCGGGAGAAGGACAACCAAUGG | 41.9 | 41.8 | – | – |
| GGUGGUCCUGUUACAUGAGGAUCACCCAUGUGAGGGCCACGUAGAAGGACCCAGAACUCCUUUGGGUAGGAUAUAUGGGCCUUC | 4.78 | 5.97 | – | – |
| GGUGUCGCAUGAGGAUAUGGUCAGCUUUGCUGACCAGAAGGCAUGUCGAUAGACAUGAGGAUCACCCAUGUAGUAAAGACACCA | – | – | 990 | 72.7 |
| GGUGUCGUAUGAGGAUAUGGUCAGCUUUGCUGACCAGAAGGCAUGUCAAUAGACAUGAGGAUCACCCAUGUAGUAAAGACACCA | – | – | 441 | 43.4 |
| GGUUAGGACAGAGGAUAUACGUGCUAGAGAUACUAGCAAAAUUUCCUCACAUGAGGAUCACCCAUGUAGAAGGCUGUCCUAUCG | 16.4 | 434 | – | – |
| GGUUGGCGAGGAUAUACAUGAGGAUCACCCAUGUGGUCCUGAGGCUGAUCAAGCCUAUGUAGAAGGCGCAAAUC | 215 | 38.1 | – | – |
| GGUUGGCGAGGAUAUACAUGAGGAUCACCCAUGUGGUCCUGCGAUAGAAUCGCCCUUUGUAGAAGGCGCGGGUC | 67 | 55.2 | – | – |
| GGUUGGCGAGGAUAUACAUGAGGAUCACCCAUGUGGUCCUGUGGCUGGUCAAACCUUUGUAGAAGGCGCGGGUC | 236 | 228 | – | – |
| GGUUGUCAUCGUCAUCCUUUCGGUACAUGAGGAUCACCCAUGUAGGAUAUGCUGCGUUCGAUGUGGCAGAAGGGCGUGUGUGUU | 22.1 | 40.5 | – | – |
| GGUUUAGGCGAAGGAUAUCCGUCGCGAGAUACUGGAGAAGGUCGCCUUAAUACAUGAGGAUCACCCAUGUGGCGGGUGAACCAC | 326 | 47.6 | – | – |
| GUAAUACAUGAGGAUCACCCAUGUAAGGAUAUGCUAGCGGUCGGCUGACUGACUGCUAGCAGAAGGUACAUGAU | 85.1 | 128 | – | – |
| GUAAUUACGAGAGGAUAUUGACAUGAGGAUCACCCAUGUAUUUGGGAGUGUUCACUGAAUUCUUACGAGAAGGCUCGUAAAUAC | 213 | 214 | – | – |
| GUAAUUAUAUAGGAUAUCGAACUUAUUAUUUAACGAGAAGGAUGAACAUGAGGAUCACCCAUGUGGUAUCAUGG | 156 | 190 | – | – |
| GUACAUGAGCAGAAGGGCAAUUAAUUAAAAUUUUAUGUUUAUCAGAUAUGCAGGAUAUGUUAAACAUGAGGAUCACCCAUGUAC | – | – | 191 | 48.5 |
| GUACGGAAGGAGAAGGGCUAGGAGGUCCAGUUUAUGUGUGUUGCAACAUGAGGAUCACCCAUGUAGCAGGAUAUCCUUUGUACA | 85.6 | 177 | – | – |

| Sequence | apparent Kd [1] [nM] | apparent Kd [2] [nM] | apparent Kd [3] [nM] | apparent Kd [4] [nM] |
| --- | --- | --- | --- | --- |
| GUACGUGGACAGAAGGCGACAUGAGGAUCACCCAUGUUGGCUCGGGUAUGACCAAUCCGCAUGAUUGAGGAUAUGUCUGCGGGC | 9.07 | 62.4 | – | – |
| GUACUACAUGAGGAUCACCCAUGUACAAAGGUACGAGGAUAUGCAUGUACGAAAGUAUAUGCAGAAGGCGUAGUAC | – | – | 25.8 | 21.7 |
| GUACUGUAGUGAGGAUAUACGAGUUCGAUAGAACGGCGAUCCAUAUAUACAUGAGGAUCACCCAUGUAGAAGGCACUUCAGUAC | 7.69 | 100 | – | – |
| GUACUUGUGCAGAAGGGCAUUGAUUUAGGUUGUUAGGUUGAUCAGAUAUGCAGGAUAUGCUAUACAUGAGGAUCACCCAUGUUC | – | – | 92 | 11.7 |
| GUAGAACAUGAGGAUCACCCAUGUGAAGACGCAUGAGGAUAUAUCCGUACCUAGCAUACGAUAGAAGGCAUGAUAC | – | – | 113 | 49.7 |
| GUAGAACAUGAGGAUCACCCAUGUGAUUACGAUGUAGGAUAUGGGCAUGAGAAGUCAUUUCUAGAAGGGCAGAUAA | – | – | 141 | 154 |
| GUAGAGUAAGGAUAUGCUGAAUAGGAUAGAAUGGUUAGAAAGUAGAAGGUACAUGAGGAUCACCCAUGUAAUGU | 24.9 | 25.7 | – | – |
| GUAGAGUAAGGAUAUGUAGAAUAGGAUAGAAUGGUUAGAAUGCAGAAGGUACAUGAGGAUCACCCAUGUAAUGU | 22.1 | 21.1 | – | – |
| GUAGAGUAGUGAGGAUAUACGAGAACGAUAGUUCGGCGAUCCAUUAAUACAUGAGGAUCACCCAUGUAGAAGGCACUUCUCUAC | 7.11 | 90.4 | – | – |
| GUAGAGUAGUGAGGAUAUACGAGAUCGAUAGAUCGGCGAUCCAAUUAUACAUGAGGAUCACCCAUGUAGAAGGCACUUCUCUAC | 12.6 | 116 | – | – |
| GUAGAGUCAGGAUAUACAAAACCAUCGAUAGAUGGAUCCAUACAUGAGGAUCACCCAUGUAGAAGGGACUCUAC | 20.3 | 21.5 | – | – |
| GUAGCAACAUGAGGAUCACCCAUGUAGGAUAUCGCUAUUGUAAUCAUGAAACAUGAUUACAAUAGCGAGAAGGACAUAUGCUAA | 8.33 | 10.7 | – | – |
| GUAGCACAAACAAAUGUAACAUGAGGAUCACCCAUGUGUUAUGAGGAUAUGGAUGUGAAGUUAAUCCAGAAGGCAUUAUGCUAA | – | – | 17.2 | 15.1 |
| GUAGCACAAACAAAUGUAACAUGAGGAUCACCCAUGUGUUAUGAGGAUAUGGAUGUGAAGUUAAUCCAGAAGGCAUUAUGCUAC | – | – | 18.6 | 11.3 |
| GUAGCAUAAUCAGGAUAUUCAGAGAAUAGAUAGACAUGAGGAUCACCCAUGUGGCGAAAGCCUAGGGAGAAGGGAUAAUGCUAC | – | – | 190 | 32.5 |
| GUAGCAUACAGAGGAUAUUCAAACGACAAAAGUCGACAUGAGGAUCACCCAUGUGGCGAAAGCCGGGAGAAGGCUGAAUGCUAC | – | – | 15 | 12 |
| GUAGCAUACCAAGGAUAUUCAUAUAAUAAGUAAACAUGAGGAUCACCCAUGUAGCGAGAGCCUUGGGAGAAGGUGGAAUGCUAC | – | – | 58.7 | 46.7 |
| GUAGCAUACCGAGGAUAUUCUGGGCAUAAAUAAACAUGAGGAUCACCCAUGUGGCGAAAGCCUAGGGAGAAGGCGGAAUGCUAC | – | – | 14.8 | 13.6 |
| GUAGCAUACGGAGGAUAUGUAGGAUCCACAUGAGGAUCACCCAUGUUAAGGACAGAAGGCCGUAUGCUACAAGAGCGAAAGCUC | – | – | 10.6 | 12.3 |
| GUAGCAUUCUGAGGAUAUCCAUACCGGAAACGGACAUGAGGAUCACCCAUGUGGCGAAAGCCUUGGGAGAAGGCAGUAUGCUAC | – | – | 4.87 | 4.34 |
| GUAGCUAUCGCAGGAUAUCCUCAGGCGAAAGCCACAUGAGGAUCACCCAUGUAAAUAAAGUAUUUGGAGAAGGGCGAUAGCUAC | – | – | 710 | 36.1 |
